Published values of several laboratories.
Compare with care: the assays were run in different laboratories.
Cell line: SK-OV-3

SMILES	observed	technique	tested at	time	quantity	result
COc1ccc(C(=O)/C=C/c2cccc(Br)c2)cc1S(N)(=O)=O	cell growth or viability	SRB	–	48 h	GI50	4.1 µM
COc1cc(Nc2nccc(-c3cnn4nc(OC)ccc34)n2)cc(C(F)(F)F)c1	cell growth or viability	ATP luminescence	–	–	IC50	0.16 µM
Cc1cc(C)n(C(=S)[S][Au][PH](CCCCCC[PH]([Au][S]C(=S)n2nc(C)cc2C)(c2ccccc2)c2ccccc2)(c2ccccc2)c2ccccc2)n1	cell growth or viability	–	–	–	GI50	0.852 µM
COc1ccc(C(=O)/C=C/c2c(F)cccc2Cl)cc1S(N)(=O)=O	cell growth or viability	SRB	10 µM	–	inhibition	73%
C[C@]12CC[C@@H]3c4ccc(O)cc4CC[C@H]3[C@@H]1CC[C@@H]2O	cell growth or viability	ATP luminescence	–	72 h	EC50	18.1 µM
COc1ccc(C(=O)/C=C/c2ccccc2Br)cc1S(N)(=O)=O	cell growth or viability	SRB	–	48 h	GI50	12.9 µM
Cn1ncnc1[C@H]1c2n[nH]c(=O)c3cc(F)cc(c23)N[C@@H]1c1ccc(F)cc1	colony formation	–	–	–	IC50	0.0234 µM
COc1cc(CNC(=O)CCCC/C=C/C(C)C)ccc1OCc1cn(-c2ccc(C(F)(F)F)cc2)nn1	cell growth or viability	SRB	–	–	IC50	10.6 µM
COc1ccc(C(=O)/C=C/c2cccc3ccccc23)cc1S(N)(=O)=O	cell growth or viability	SRB	–	48 h	GI50	3.7 µM
COc1cc(-c2ccc(-c3ccc(C(=N)N)nc3)s2)cc(OC)c1OC	cell growth or viability	SRB	–	–	GI50	13.1 µM
CC/C(=C(\c1ccccc1)c1ccc(OCCN(C)C)cc1)c1ccccc1	cell growth or viability	ATP luminescence	–	72 h	EC90	17.4 µM
CCN1CCN(Cc2ccc(Nc3ncc(F)c(-c4cc(F)c5nc(C)n(C(C)C)c5c4)n3)nc2)CC1	cell growth or viability	CCK-8	–	–	IC50	1.62 µM
COc1ccc(C(=O)/C=C/c2ccc3ccccc3c2)cc1S(N)(=O)=O	cell growth or viability	SRB	–	48 h	GI50	4.9 µM
O=c1[nH]cc(F)c(=O)[nH]1	cell growth or viability	MTT	–	48 h	IC50	37.3 µM
COc1cc(CNC(=O)CCCC/C=C/C(C)C)ccc1O	cell growth or viability	SRB	–	–	IC50	22 µM
COc1ccc(-c2ccc(-c3ccc(C(=N)N)nc3)s2)cc1Cl	cell growth or viability	SRB	–	–	GI50	1.75 µM
Cc1ccc(-c2ccc(O)cc2)c(C(=C2C=CC(=O)C=C2)c2ccc(O)cc2)c1C#Cc1ccc(O)cc1	cell growth or viability	MTT	–	48 h	IC50	18.6 µM
COc1ccc(C(=O)/C=C/c2ccc(Cl)c(Cl)c2)cc1S(N)(=O)=O	cell growth or viability	SRB	–	48 h	GI50	5.5 µM
